Data set [1] is described as follows: Half life in rat intestinal homogenates at 5 uM by HPLC method. Format: ADME, tissue-based, Intestine. In a few lines:
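Compound at 5 µM final in rat plasma, 20% rat hepatic homogenate or 20% rat intestinal homogenate at 37 °C for 24 h. Homogenates made by homogenizing 0.3 g saline-washed tissue in 1 mL saline, spun 13,000 rpm 4 °C 5 min. Sampled at intervals, analysed by HPLC. t1/2 = 0.693/k.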

The test system of data set [2] is OCTN2. As to the kind of experiment: Ratio of drug transport in OCTN2 (unknown origin) expressing HEK293 cells assessed as transporter-mediated drug uptake at 25 uM to drug uptake in HEK293 cells at 25 uM. The format is ADME, cell-based. The note with it: human, HEK293 cells expressing OCTN2, against HEK293 cells. In a few lines: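 OCTN2-transfected HEK293 cells and mock HEK293 cells incubated with 25 µM compound at 37 °C for 15 min, then cellular uptake measured; n = 2.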

Data set [3] concerns Caco-2. As to the kind of experiment: Cytotoxicity against human Caco2 cells assessed as decrease in cell viability after 48 hrs by MTT assay. The format is functional, cell-based. To be noted: Caco-2, 48 h. The procedure, abridged:
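BxPC-3 and Caco-2 cells exposed to compounds for 48 h. Viability read by MTT assay kit. IC50 calculated from dose-response.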
In general terms: Formazan colour is commonly taken as a measure of viable cells.

Data set [4] relates to Rattus norvegicus. As to the kind of experiment: AUC (0 to 24 hrs) in Wistar rat at 50 mg/kg, po administered as single dose by UPLC-MS/MS method. Set-up: dose 50 mg/kg, time < 24 hr, route oral. To be noted: in vivo. Format: ADME, organism-based. In a few lines:
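Wistar rats, six per group, single oral dose equivalent to 50 mg/kg gemcitabine; separate group given gemcitabine iv at 7.5 mg/kg. Oral sampling at 5, 10, 15, 30 min and 1, 2, 4, 6, 8, 12, 24 h; iv at 15, 30 min and 2, 4, 8, 12, 24 h. Blood into THU-pretreated heparinized tubes, centrifuged 3000 × g 15 min, plasma at -80 °C. Prodrug and gemcitabine quantified by UPLC-MS/MS. F = AUCpo×Div/AUCiv/Dpo×100%.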

Data set [5] has as its system Mus musculus. The data set can be described thus: Toxicity in Kunming mouse assessed as […] degeneration in lung at 102 mg/kg, po administered once daily for 14 days by hematoxylin/eosin staining based optical microscopic analysis. Format: organism-based. To be noted: in vivo, 336 h. The procedure, abridged: (§1)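 Kunming mice, four per group, dosed orally once daily for 14 days with 102 mg/kg or saline control; body weight recorded every other day. Heart, liver, spleen, lung and kidney fixed in 10% buffered formalin, paraffin-embedded, sectioned, stained with hematoxylin and eosin, and examined by optical microscopy.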

The test system of data set [6] is Mus musculus. As to the kind of experiment: Toxicity in Kunming mouse assessed as inflammatory infiltrates in hepatocytes at 102 mg/kg, po administered once daily for 14 days by hematoxylin/eosin staining based optical microscopic analysis. The format is organism-based. The note with it: in vivo, 336 h. In a few lines:
as §1

For data set [7], the system named is Mus musculus. The data set can be described thus: Toxicity in Kunming mouse assessed as inflammatory infiltrates in spleen at 102 mg/kg, po administered once daily for 14 days by hematoxylin/eosin staining based optical microscopic analysis. The note with it: in vivo, 336 h. Format: organism-based. The procedure, abridged: (§2)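 Kunming mice, four per group, dosed orally once daily for 14 days with test article or physiological saline control, body weight recorded every other day. After sacrifice, heart, liver, spleen, lung and kidney were fixed at once in 10% buffered formalin, paraffin-embedded, sectioned, H&E stained and examined by optical microscopy for hydropic degeneration, inflammatory infiltrates and fibrosis.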

For data set [8], the system named is Mus musculus. As to the kind of experiment: Toxicity in Kunming mouse assessed as inflammatory infiltrates in lung at 102 mg/kg, po administered once daily for 14 days by hematoxylin/eosin staining based optical microscopic analysis. Format: organism-based. To be noted: in vivo, 336 h. The procedure, abridged:
as §2

Data set [9] has as its system Mus musculus. The data set can be described thus: Toxicity in Kunming mouse assessed as fibrosis in hepatocytes at 102 mg/kg, po administered once daily for 14 days by hematoxylin/eosin staining based optical microscopic analysis. The format is organism-based. To be noted: in vivo, 336 h. In a few lines:
as §1

Experimental findings from ChEMBL document CHEMBL4049387, “Combination of l-Carnitine with Lipophilic Linkage-Donating Gemcitabine Derivatives as Intestinal Novel Organic Cation Transporter 2-Targeting Oral Prodrugs” (J Med Chem, 2017) are described below.

The structures appear in SMILES notation.

Broadly, the half-life is how long it takes for the measured level to halve. Low readings indicate fast loss, high ones slow loss. The IC50 is the concentration that inhibits the measured activity by half. The AUC is concentration integrated over time. The low end stands for less exposure, the high end for more exposure.

Regarding `C[N+](C)(C)CC(CC(=O)[O-])OC(=O)CCCCC(=O)Nc1ccn([C@@H]2O[C@H](CO)[C@@H](O)C2(F)F)c(=O)n1` (some centres undefined), the half-life at 5 µM in data set [1] was 78.7 h. The uptake ratio at 25 µM in data set [2] was in the range of 3 to 8. Further, in data set [3], the IC50 is 40.9 µM. In addition, the AUC in data set [4] was found to be 24300 ng·h/mL. The Activity result in data set [5], in data set [6], in data set [7], in [8] and in data set [9] was “Non-Toxic” each time.
